Experimental data as given in the RNAGym collection of RNA variant scans (doi:10.1002/anie.201605470).

B1: Osa-1-4 twister ribozyme (parent)
chain: CCGCCUAACACUGCCAAUGCCGGUCCCAAGCCCGGAUAAAAGUGGAGGGGGCGG

Variants of: B1
Test: self-cleavage, relative activity (ratio to wild type); higher = more cleavage; co-transcriptional
Summary of the method: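 The 48 positions downstream of the cleavage site in a 54-nucleotide Oryza sativa twister ribozyme template were synthesised at 97 % wild-type base and 1 % of each other base. The template was transcribed in vitro at 37 °C for 2 h, with self-cleavage allowed during transcription. Reads with or without upstream sequence after deep sequencing marked cleavage status, and relative activity is fraction cleaved normalised to wild type.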

Row | Variant | self-cleavage
1 | CCGCCUAACACUGCCAAUGCCGGUCCCACGCCCGGAAAAAAGUGGAGGGGGCGG [A29C U37A] | 0.04
2 | CCGCCUAACACUGCCAAUGCCGGUCCCACGCCCGGACAAAAGUGGAGGGGGCGG [A29C U37C] | 0.04
3 | CCGCCUAACACUGCCAAUGCCGGUCCCACGCCCGGAGAAAAGUGGAGGGGGCGG [A29C U37G] | 0.06
4 | CCGCCUAACAAUGCCAAUGCCGGUCCCAGGCCCGGAUAAAAGUGGAGGGGGCGG [A29G C11A] | 0.08
5 | CCGCCUAACAUUGCCAAUGCCGGUCCCAGGCCCGGAUAAAAGUGGAGGGGGCGG [A29G C11U] | 0.11
6 | CCGCCUAACAGUGCCAAUGCCGGUCCCAGGCCCGGAUAAAAGUGGAGGGGGCGG [A29G C11G] | 0.07
7 | CCGCCUAACACCGCCAAUGCCGGUCCCACGCCCGGAUAAAAGUGGAGGGGGCGG [A29C U12C] | 0.03
8 | CCGCCUAACACGGCCAAUGCCGGUCCCACGCCCGGAUAAAAGUGGAGGGGGCGG [A29C U12G] | 0.03
9 | CCGCCUAACACAGCCAAUGCCGGUCCCACGCCCGGAUAAAAGUGGAGGGGGCGG [A29C U12A] | 0.05
10 | CCGCCUAACACUGCAAAUGCCGGUCCCAGGCCCGGAUAAAAGUGGAGGGGGCGG [A29G C15A] | 0.06
11 | CCGCCUAACACUGCGAAUGCCGGUCCCAGGCCCGGAUAAAAGUGGAGGGGGCGG [A29G C15G] | 0.08
12 | CCGCCUAACACUGCUAAUGCCGGUCCCAGGCCCGGAUAAAAGUGGAGGGGGCGG [A29G C15U] | 0.05
13 | CCGCCUAACACUGCCAAUGCCGGUCCCAGGCCCGGAUAGAAGUGGAGGGGGCGG [A29G A39G] | 0.09
14 | CCGCCUAACACUGCCAAUGCCGGUCCCAGGCCCGGAUAUAAGUGGAGGGGGCGG [A29G A39U] | 0.11
15 | CCGCCUAACACUGCCAAUGCCGGUCCCAGGCCCGGAUACAAGUGGAGGGGGCGG [A29G A39C] | 0.06
16 | CCGCCUAAAACUGCCAAUGCCGGUCCCAGGCCCGGAUAAAAGUGGAGGGGGCGG [A29G C9A] | 0.05
17 | CCGCCUAAGACUGCCAAUGCCGGUCCCAGGCCCGGAUAAAAGUGGAGGGGGCGG [A29G C9G] | 0.09
18 | CCGCCUAAUACUGCCAAUGCCGGUCCCAGGCCCGGAUAAAAGUGGAGGGGGCGG [A29G C9U] | 0.06
19 | CCGCCUAACACUGCCAAUGCCGGUCCUAGGCCCGGAUAAAAGUGGAGGGGGCGG [A29G C27U] | 0.05
20 | CCGCCUAACACUGCCAAUGCCGGUCCAAGGCCCGGAUAAAAGUGGAGGGGGCGG [A29G C27A] | 0.06
21 | CCGCCUAACACUGCCAAUGCCGGUCCGAGGCCCGGAUAAAAGUGGAGGGGGCGG [A29G C27G] | 0.06
22 | CCGCCUAACACUGCCAAUGCCGGUGCCAGGCCCGGAUAAAAGUGGAGGGGGCGG [A29G C25G] | 0.04
23 | CCGCCUAACACUGCCAAUGCCGGUUCCAGGCCCGGAUAAAAGUGGAGGGGGCGG [A29G C25U] | 0.08
24 | CCGCCUAACACUGCCAAUGCCGGUACCAGGCCCGGAUAAAAGUGGAGGGGGCGG [A29G C25A] | 0.04
25 | CCGCCUAACACUGCCAAUGCGGGUCCCAGGCCCGGAUAAAAGUGGAGGGGGCGG [A29G C21G] | 0.07

Row | Variant | self-cleavage
26 | CCGCCUAACACUGCCAAUGCUGGUCCCAGGCCCGGAUAAAAGUGGAGGGGGCGG [A29G C21U] | 0.17
27 | CCGCCUAACACUGCCAAUGCAGGUCCCAGGCCCGGAUAAAAGUGGAGGGGGCGG [A29G C21A] | 0.1
28 | CCGCCUAACACUGCCAACGCCGGUCCCACGCCCGGAUAAAAGUGGAGGGGGCGG [A29C U18C] | 0.04
29 | CCGCCUAACACUGCCAAGGCCGGUCCCACGCCCGGAUAAAAGUGGAGGGGGCGG [A29C U18G] | 0.06
30 | CCGCCUAACACUGCCAAAGCCGGUCCCACGCCCGGAUAAAAGUGGAGGGGGCGG [A29C U18A] | 0.04
31 | CCGCCUAACACUGCCAAUGCCGGUCCCAGGCCCGGAUAAGAGUGGAGGGGGCGG [A29G A40G] | 0.07
32 | CCGCCUAACACUGCCAAUGCCGGUCCCAGGCCCGGAUAACAGUGGAGGGGGCGG [A29G A40C] | 0.04
33 | CCGCCUAACACUGCCAAUGCCGGUCCCAGGCCCGGAUAAUAGUGGAGGGGGCGG [A29G A40U] | 0.15
34 | CCGCCUAACACUGCCAAUGACGGUCCCAGGCCCGGAUAAAAGUGGAGGGGGCGG [A29G C20A] | 0.33
35 | CCGCCUAACACUGCCAAUGGCGGUCCCAGGCCCGGAUAAAAGUGGAGGGGGCGG [A29G C20G] | 0.04
36 | CCGCCUAACACUGCCAAUGUCGGUCCCAGGCCCGGAUAAAAGUGGAGGGGGCGG [A29G C20U] | 0.28
37 | CCGCCUAACACUGCCAAUGCCGGUCCCACGCCCGGAUAAAAGUGGAGGCGGCGG [A29C G49C] | 0.01
38 | CCGCCUAACACUGCCAAUGCCGGUCCCACGCCCGGAUAAAAGUGGAGGAGGCGG [A29C G49A] | 0.02
39 | CCGCCUAACACUGCCAAUGCCGGUCCCACGCCCGGAUAAAAGUGGAGGUGGCGG [A29C G49U] | 0.02
40 | CCGCCUAACACUGCCAAUGCCGGUCCCAGGCCCGGAUAAAAGUGGAGGGGGCGG [A29G] | 0.4
41 | CCGCCUCACACUGCCAAUGCCGGUCCCAGGCCCGGAUAAAAGUGGAGGGGGCGG [A29G A7C] | 0.03
42 | CCGCCUUACACUGCCAAUGCCGGUCCCAGGCCCGGAUAAAAGUGGAGGGGGCGG [A29G A7U] | 0.14
43 | CCGCCUGACACUGCCAAUGCCGGUCCCAGGCCCGGAUAAAAGUGGAGGGGGCGG [A29G A7G] | 0.11
44 | CCGCCUAACACUGCCAAUGCCGGUCCCACGCCCGGAUAAAAGGGGAGGGGGCGG [A29C U43G] | 0.05
45 | CCGCCUAACACUGCCAAUGCCGGUCCCACGCCCGGAUAAAAGAGGAGGGGGCGG [A29C U43A] | 0.03
46 | CCGCCUAACACUGCCAAUGCCGGUCCCACGCCCGGAUAAAAGCGGAGGGGGCGG [A29C U43C] | 0.03
47 | CCGCCUAACACUGCCAAUGCCGGUCCCAGGCACGGAUAAAAGUGGAGGGGGCGG [A29G C32A] | 0.04
48 | CCGCCUAACACUGCCAAUGCCGGUCCCAGGCUCGGAUAAAAGUGGAGGGGGCGG [A29G C32U] | 0.06
49 | CCGCCUAACACUGCCAAUGCCGGUCCCAGGCGCGGAUAAAAGUGGAGGGGGCGG [A29G C32G] | 0.07
